Screens as filed in PubChem BioAssay.
Rows were chosen to be rich in hits. Some 2.2% of all compounds tested hit in one or more screens of this group.
BaF3 parental – counter-screen for JAK2V617F inhibitors: parental Ba/F3 viability inhibitors. CellTiter-Glo ATP luminescence. inhibition, % at 5.6 µM. 220,000 tested, 1.1% active;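 active = inhibition above a per-campaign cutoff, the mean inhibition of all tested compounds plus 3 SD, cut at about 27% in these data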;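 note: 0% = DMSO wells and 100% = JAK Inhibitor I control wells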
Ba/F3 V617F tox – loss of viability in JAK2V617F-driven Ba/F3 cells | Ba/F3 EpoR-JAK2V617F viability, ATP luminescence | inhibition, % at 5.6 µM | 220,000 tested, 1.1% active;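 active = inhibition above the campaign mean plus 3 SD over all tested compounds, cut at about 24% in these data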;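 note: cytokine-independent growth of Ba/F3 cells driven by EpoR plus mutant JAK2; 0% = DMSO-treated cells and 100% = JAK inhibitor I control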
IEC-6 tox – IEC-6 cytotoxicity, counter-screen for KLF5 inhibitors | luminescence viability | inhibition, % at 5 µM | 290,000 tested, 0.78% active;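 note: 0% = plate median of test compound wells and 100% = cytotoxic reference compound wells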
MT stabilizer – microtubule stabilization, imaging screen | HeLa tubulin immunostaining HCS, 24 h; share of cells brighter than vehicle mean+2SD | % tubulin-high responders, % at 10 µM | 200,000 tested, 0.83% active | AID 2205;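 active = plate Z-score above 3 for both tubulin-high and condensed-nucleus cell shares, with cell loss under 80%, at 10 µM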;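 note: anti alpha tubulin signal scored within the nucleus-defined area of each cell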
APP transl inh – APP translation inhibition; SH-SY5Y APP 5'UTR-luciferase reporter, luminescence; inhibition, % at 2 µM; 190,000 tested, 0.82% active;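 active = inhibition above a set limit, derived from the sample mean plus 3 SD, cut at about 45% in these data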
b-catenin transl – beta-catenin nuclear translocation modulation | HeLa beta-catenin nuclear translocation, immunofluorescence imaging | 190,000 tested, 0.3% active | nuclear translocation activity, % at 5 µM;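 active = nuclear translocation activity above 50% at 5 µM, with a well cell count of 50 or more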;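 note: per-cell ratio of nuclear to cytoplasmic median beta-catenin stain intensity; plate controls were DMSO negative control for no effect and GSK-3 inhibitor IX positive control for full effect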
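Test system: human HeLa cell line; Doses: 5 µM primary, 0.02–20 µM confirmation; Incubation: 24 h compound exposure, 37°C; Detection: beta-catenin immunofluorescence imaging with DAPI; Read-out: beta-catenin nuclear/cytoplasmic ratio, % activation.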
IEC-6 cytotox cf – IEC-6 cytotoxicity, confirmation assay. shares compounds with IEC-6 tox. IEC-6 rat intestinal epithelial viability, luminescence. 1,900 tested, 63% active. inhibition, % at 5 µM;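 note: 0% = vehicle and 100% = reference cytotoxic drug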
Numbers without * were called inactive; . = not tested or not shown. Cut-off read from the data, not from the text of the source, unless noted: active = inhibition above about 22%; inactive = the rest.

SMILES | BaF3 parental | Ba/F3 V617F tox | IEC-6 tox | MT stabilizer | APP transl inh | b-catenin transl | IEC-6 cytotox cf
CC(C)c1ccc(/C=C/C2=NNC(=O)CC2)cc1 | 29.8* | 37.9* | 54.8* | 6.1 | -164.7 | 6.2 | 37.0*
Cc1ccnc(NC(=O)CCNC(=O)c2ccccc2Cl)c1 | . | . | 2.0 | . | . | . | .
COc1ccc(C2CC(c3cccs3)=NN2C(=O)CSc2nc3c(cnn3-c3ccccc3)c(=O)[nH]2)cc1 (centres undefined) | 7.9 | -4.1 | -0.3 | 3.3 | 21.8 | 0.5 | .
CCOC(=O)N1CCC(NC(=O)c2ccc3c(c2)N=C(C)c2c(C)ccc(C)c2S3)CC1 | . | . | 87.4* | . | . | . | 67.5*
CCOc1ccc(/C=C/c2nc(C#N)c(NCCCN(C)C)o2)cc1 | . | . | 3.1 | . | . | . | .
CS(=O)(=O)c1ncc(Cl)c(C(=O)Nc2ccc(OC(F)F)cc2)n1 | . | . | 99.2* | . | . | . | 28.6*
O=C(NCc1ccc(F)cc1)C1CCCN(C(=O)NCc2ccccc2)C1 (centres undefined) | . | . | -6.2 | . | . | . | .
Cc1cccc(OCCN2C(=O)C(=O)c3cc(C)ccc32)c1 | 84.1* | 85.7* | 78.8* | 2.6 | 92.8* | 1.6 | 56.4*
Cc1ccc2[nH]c(-c3ccccc3)cc(=O)c2c1 | 81.1* | 85.7* | 87.7* | 43.0* | 91.0* | 92.9* | 57.4*
Cc1ccc(Nc2nc(N)nc(-c3oc4ccccc4c3C)n2)cc1 | 75.9* | 75.7* | 83.1* | 6.8 | 92.0* | 49.2 | 79.4*
Cc1ccc2nsnc2c1NC(=O)c1ccc([N+](=O)[O-])o1 | . | . | 96.2* | . | . | . | 28.3*
COc1ccc(C(=O)NCc2nnc(SCC(=O)Nc3nc4ccccc4s3)o2)cc1 | 6.3 | 3.4 | 64.1* | 1.4 | 2.9 | -7.1 | -6.7
Cc1ccc(C)c(C(=O)Cn2ncc(Cl)c(Cl)c2=O)c1 | 1.9 | 12.5 | 6.7 | 2.8 | 38.3 | 6.7 | .
CCOC(=O)c1sc(NC(=O)C2CC(=O)N(c3ccc(C)cc3)C2)nc1C (centres undefined) | . | . | -9.9 | . | . | . | .
COC(=O)c1cccc(/C=N/NC(N)=S)c1O | 6.6 | 0.3 | 48.6* | . | . | -4.2 | 12.4
CCCCC1CCC(C(=O)N(CCCC)c2c(N)n(CCCC)c(=O)[nH]c2=O)CC1 (centres undefined) | . | . | -0.7 | . | . | . | .
O=C(Nc1nc2c(F)cccc2s1)c1ccc([N+](=O)[O-])o1 | . | . | 40.3* | . | . | . | 15.2
CC(NCCCOc1cccc2ccccc12)c1ccccc1 (centres undefined) | . | . | 1.3 | . | . | . | .
C/C(=N\NC(=O)c1cccnc1)c1ccc(OC2OCCOC2Oc2ccc(/C(C)=N/NC(=O)c3cccnc3)cc2)cc1 (centres undefined) | -0.5 | 5.0 | 5.2 | 5.7 | -9.4 | 1.3 | .
COC(=O)C1=C(C)NC2=C(C(=O)c3ccccc32)C1c1cccc(OC)c1 (centres undefined) | 4.8 | -0.7 | 4.8 | . | . | 0.6 | .
CC(=O)Nc1ccc(C(=O)OCCC(C)C)cc1 | 7.4 | -0.6 | 25.2* | 2.9 | -6.2 | 2.3 | 22.6*
CC1CCN(Cc2c(C(=O)N/N=C/c3cc(Cl)ccc3O)nnn2-c2nonc2N)CC1 | . | . | 50.5* | . | . | . | 49.1*
COC(=O)c1ccc(C(=S)NCC2(N(C)C)CCCCC2)cc1 | . | . | 2.9 | . | . | . | .
COc1ccc(S(=O)(=O)N2N=C(C)Oc3ccccc3C2=O)cc1 | 76.2* | 85.5* | 67.5* | 37.4* | 85.0* | 79.7* | 45.4*
O=C(c1ccccc1-c1ncc[nH]1)N1CCc2c([nH]c3ccccc23)C1c1ccccn1 (centres undefined) | 1.1 | -2.6 | -0.3 | 4.2 | -2.7 | -3.7 | .
SMILES | BaF3 parental | Ba/F3 V617F tox | IEC-6 tox | MT stabilizer | APP transl inh | b-catenin transl | IEC-6 cytotox cf
Cc1nn(C)c(C)c1CN(C)S(=O)(=O)c1ccc(F)cc1 | 4.0 | -0.1 | -4.0 | 3.7 | 18.8 | 4.4 | .
CCCC(=O)N/C(N)=N/c1nc(C)c2cc(C)ccc2n1 | 19.5 | 12.7 | 0.0 | . | . | -2.1 | .
COc1ccc(CC(=O)Nc2cccc(-c3cn4ccccc4n3)c2)cc1 | 4.2 | -2.0 | -2.2 | 3.0 | -0.3 | -0.4 | .
CN(C)c1cccc(/C=C(\C#N)c2ccccc2)c1 | 76.4* | 81.4* | 77.0* | . | . | 1.4 | 56.1*
CCOc1ccc2c(c1)C(C)=CC(C)(C)N2S(=O)(=O)c1ccc(NC(C)=O)cc1 | . | . | 92.4* | . | . | . | 71.7*
CCOC(=O)/C=C(\C)Sc1cc(=O)oc2ccccc12 | 5.7 | 4.2 | 3.2 | 3.5 | -9.9 | -0.4 | .
OCCC1CN(CCCc2ccccc2)CCN1Cc1ccccc1 (centres undefined) | 1.2 | -3.8 | 22.9* | . | . | 0.4 | 3.1
CC(C)(C)NC(=O)C(c1ccco1)N(Cc1ccc2c(c1)OCO2)C(=O)c1snc(C(N)=O)c1N (centres undefined) | . | . | -7.9 | . | . | . | .
CCOC(=O)c1csc(NC(=O)c2ccc3c(c2)OCCO3)n1 | . | . | 0.3 | . | . | . | .
Cc1ccc(C)c(Nc2cc(C)nc(-c3ccccc3O)n2)c1 | . | . | 48.3* | . | . | . | 26.9*
COCCNC(=S)N/N=C(\C)c1ccccc1O | 8.7 | 1.4 | 85.2* | 2.3 | 78.6* | -2.1 | 17.8
COc1ccc(S(=O)(=O)NCc2ccccn2)cc1NC(=O)c1ccccc1 | . | . | 45.2* | . | . | . | 45.1*
CCCc1cc(=O)oc2cc(OC(C)C(=O)NC3CC(C)(C)NC(C)(C)C3)ccc12 (centres undefined) | . | . | -7.3 | . | . | . | .
Cc1ccc(OCC(=O)NNC(=S)NC(=O)C2CC2)c(C)c1 | . | . | 35.8* | . | . | . | 13.5
CCc1c(C(=O)NC2CCCc3ccccc32)[nH]c(C)c1C(C)=O (centres undefined) | . | . | 46.7* | . | . | . | 18.1
CCc1ccccc1NC(=S)N(Cc1ccc(OC)cc1)CC1CCC(C(=O)O)CC1 (centres undefined) | 2.6 | -0.9 | 1.6 | 2.6 | 17.9 | 0.7 | .
CCOc1ccc(S(=O)(=O)NCc2ccccn2)cc1NC(=O)c1ccccc1F | . | . | 87.9* | . | . | . | 57.6*
COc1cc(NS(=O)(=O)c2ccc(OC)c(C)c2C)c(OC)cc1Cl | 50.6* | 57.2* | 35.3* | 39.1* | 64.8* | 81.3* | 52.5*
CC(=O)CC1OC(=O)C(Br)=C1NCc1ccccc1 (centres undefined) | 28.4* | 75.2* | 33.9* | 2.8 | 71.2* | -1.0 | 8.9
Cc1ccc(-c2nc3ccccc3[nH]2)s1 | 14.0 | 10.3 | 5.5 | 6.7 | -114.0 | -0.6 | .
COc1ccc2c(c1)C(C)=CC(C)(C)N2S(=O)(=O)c1ccc(Br)cc1 | 69.4* | 73.7* | 68.1* | 5.0 | 93.1* | 75.7* | 57.0*
O=C(N/N=C/c1ccc([N+](=O)[O-])o1)c1cc(-c2ccc(-c3ccccc3)cc2)nc2ccccc12 | 61.5* | 64.4* | 35.8* | 12.4* | 89.8* | 45.9 | 51.6*
COC(=O)C(c1ccccc1)C(C(=O)OC)c1ccccc1 (centres undefined) | . | . | -12.2 | . | . | . | .
CNC(=S)N1CCN(c2nc3ccccc3s2)CC1 | 2.9 | 2.5 | 3.5 | 5.5 | -28.5 | -2.1 | .
CCN(CC)c1ccc(-c2nn3c(-c4n[nH]c5c4CCC5)nnc3s2)cc1 | 77.5* | 74.5* | 85.4* | 22.5* | 96.0* | 64.9* | 50.3*
CN1/C(=C/C=C(C#N)C#N)C(C)(C)c2ccccc21 | 0.0 | -2.9 | -0.8 | 3.1 | -5.6 | -0.6 | .
